Measured values as given in ChEMBL document CHEMBL1146239, “Kadsuphilols A-H, oxygenated lignans from Kadsura philippinensis” (J Nat Prod, 2007).

assay: DPPH radical scavenging activity at 100 uM; type: functional
Procedure, shortened: (§1)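 Compound dilutions prepared in 100% DMSO, mixed with 100 µM DPPH in ethanol at 37 °C, shaken vigorously and left to stand 30 min. Absorbance read at 517 nm by UV-vis spectrophotometry. Scavenging reported as percent at 100, 50, 25, 12.5 and 6.25 µM. Vitamins C and E served as standards.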

Compound	Activity	inhibition
COc1cc2c(c(O)c1OC)-c1c(cc3c(c1OC)OCO3)[C@H](O)[C@H](C)[C@H](C)C2	-4.2%	
C/C=C(\C)C(=O)O[C@H]1[C@@](C)(O)[C@@H](C)[C@H]2O[C@@]13CC(OC)=C(OC)C(=O)C31COc3c4c(cc2c31)OCO4 (stereo not given in full)	8.4%	
COc1cc2c(c(O)c1OC)-c1c(cc3c(c1OC)OCO3)[C@H](OC(=O)c1ccccc1)[C@H](C)[C@H](C)[C@H]2OC(C)=O	-23.1%	
C/C=C(\C)C(=O)O[C@@H]1C2=CC(OC)=C(OC)C(=O)C23COc2c4c(cc(c23)[C@@H](OC(=O)c2ccccc2)[C@H](C)[C@]1(C)O)OCO4 (stereo not given in full)	12.9%	
VITAMIN E	17.6%	
C/C=C(\C)C(=O)O[C@@H]1c2cc3c(c4c2C2(CO4)C(=O)C(OC)=C(OC)C=C2[C@@H](OC(=O)c2ccccc2)[C@@](C)(O)[C@H]1C)OCO3 (stereo not given in full)	35.6%	
C/C=C(\C)C(=O)O[C@H]1c2cc3c(c(OC)c2-c2c(cc(OC)c(OC)c2O)[C@H](OC(=O)/C(C)=C/C)[C@@]2(CO2)[C@H]1C)OCO3		54.7%
C/C=C(\C)C(=O)O[C@H]1[C@@](C)(O)[C@@H](C)[C@H]2O[C@@]13CC(=O)C(OC)=C(OC)C31COc3c4c(cc2c31)OCO4 (stereo not given in full)	-2.8%	
COc1cc2c(c(OC)c1O)-c1c(cc(OC)c(OC)c1O)C[C@@H](C)[C@@H](C)[C@H]2OC(=O)/C=C/c1ccccc1	38.1%	
O=C1O[C@H]([C@@H](O)CO)C(O)=C1O	39%	

assay: DPPH radical scavenging activity at 25 uM; type: functional; procedure, shortened: as §1

Compound	Activity
COc1cc2c(c(O)c1OC)-c1c(cc3c(c1OC)OCO3)[C@H](O)[C@H](C)[C@H](C)C2	-10.7%
C/C=C(\C)C(=O)O[C@H]1[C@@](C)(O)[C@@H](C)[C@H]2O[C@@]13CC(OC)=C(OC)C(=O)C31COc3c4c(cc2c31)OCO4 (stereo not given in full)	6.1%
COc1cc2c(c(O)c1OC)-c1c(cc3c(c1OC)OCO3)[C@H](OC(=O)c1ccccc1)[C@H](C)[C@H](C)[C@H]2OC(C)=O	-32.2%
C/C=C(\C)C(=O)O[C@@H]1C2=CC(OC)=C(OC)C(=O)C23COc2c4c(cc(c23)[C@@H](OC(=O)c2ccccc2)[C@H](C)[C@]1(C)O)OCO4 (stereo not given in full)	11.4%
VITAMIN E	12.6%
C/C=C(\C)C(=O)O[C@@H]1c2cc3c(c4c2C2(CO4)C(=O)C(OC)=C(OC)C=C2[C@@H](OC(=O)c2ccccc2)[C@@](C)(O)[C@H]1C)OCO3 (stereo not given in full)	32%
C/C=C(\C)C(=O)O[C@H]1c2cc3c(c(OC)c2-c2c(cc(OC)c(OC)c2O)[C@H](OC(=O)/C(C)=C/C)[C@@]2(CO2)[C@H]1C)OCO3	48.1%
C/C=C(\C)C(=O)O[C@H]1[C@@](C)(O)[C@@H](C)[C@H]2O[C@@]13CC(=O)C(OC)=C(OC)C31COc3c4c(cc2c31)OCO4 (stereo not given in full)	-3.2%
COc1cc2c(c(OC)c1O)-c1c(cc(OC)c(OC)c1O)C[C@@H](C)[C@@H](C)[C@H]2OC(=O)/C=C/c1ccccc1	32.2%
O=C1O[C@H]([C@@H](O)CO)C(O)=C1O	24.9%

assay: DPPH radical scavenging activity at 12.5 uM; type: functional; procedure, shortened: as §1

Compound	Activity
COc1cc2c(c(O)c1OC)-c1c(cc3c(c1OC)OCO3)[C@H](O)[C@H](C)[C@H](C)C2	-18.5%
C/C=C(\C)C(=O)O[C@H]1[C@@](C)(O)[C@@H](C)[C@H]2O[C@@]13CC(OC)=C(OC)C(=O)C31COc3c4c(cc2c31)OCO4 (stereo not given in full)	3.9%
COc1cc2c(c(O)c1OC)-c1c(cc3c(c1OC)OCO3)[C@H](OC(=O)c1ccccc1)[C@H](C)[C@H](C)[C@H]2OC(C)=O	-33.8%
C/C=C(\C)C(=O)O[C@@H]1C2=CC(OC)=C(OC)C(=O)C23COc2c4c(cc(c23)[C@@H](OC(=O)c2ccccc2)[C@H](C)[C@]1(C)O)OCO4 (stereo not given in full)	10.3%
VITAMIN E	4.9%
C/C=C(\C)C(=O)O[C@@H]1c2cc3c(c4c2C2(CO4)C(=O)C(OC)=C(OC)C=C2[C@@H](OC(=O)c2ccccc2)[C@@](C)(O)[C@H]1C)OCO3 (stereo not given in full)	13.8%
C/C=C(\C)C(=O)O[C@H]1c2cc3c(c(OC)c2-c2c(cc(OC)c(OC)c2O)[C@H](OC(=O)/C(C)=C/C)[C@@]2(CO2)[C@H]1C)OCO3	46.2%
C/C=C(\C)C(=O)O[C@H]1[C@@](C)(O)[C@@H](C)[C@H]2O[C@@]13CC(=O)C(OC)=C(OC)C31COc3c4c(cc2c31)OCO4 (stereo not given in full)	-4.7%
COc1cc2c(c(OC)c1O)-c1c(cc(OC)c(OC)c1O)C[C@@H](C)[C@@H](C)[C@H]2OC(=O)/C=C/c1ccccc1	28.1%
O=C1O[C@H]([C@@H](O)CO)C(O)=C1O	20.7%

assay: DPPH radical scavenging activity at 6.25 uM; type: functional; procedure, shortened: as §1

Compound	Activity
COc1cc2c(c(O)c1OC)-c1c(cc3c(c1OC)OCO3)[C@H](O)[C@H](C)[C@H](C)C2	-38.9%
C/C=C(\C)C(=O)O[C@H]1[C@@](C)(O)[C@@H](C)[C@H]2O[C@@]13CC(OC)=C(OC)C(=O)C31COc3c4c(cc2c31)OCO4 (stereo not given in full)	3.9%
COc1cc2c(c(O)c1OC)-c1c(cc3c(c1OC)OCO3)[C@H](OC(=O)c1ccccc1)[C@H](C)[C@H](C)[C@H]2OC(C)=O	-35.6%
C/C=C(\C)C(=O)O[C@@H]1C2=CC(OC)=C(OC)C(=O)C23COc2c4c(cc(c23)[C@@H](OC(=O)c2ccccc2)[C@H](C)[C@]1(C)O)OCO4 (stereo not given in full)	8.6%
VITAMIN E	1.3%
C/C=C(\C)C(=O)O[C@@H]1c2cc3c(c4c2C2(CO4)C(=O)C(OC)=C(OC)C=C2[C@@H](OC(=O)c2ccccc2)[C@@](C)(O)[C@H]1C)OCO3 (stereo not given in full)	20.2%
C/C=C(\C)C(=O)O[C@H]1c2cc3c(c(OC)c2-c2c(cc(OC)c(OC)c2O)[C@H](OC(=O)/C(C)=C/C)[C@@]2(CO2)[C@H]1C)OCO3	47.4%
C/C=C(\C)C(=O)O[C@H]1[C@@](C)(O)[C@@H](C)[C@H]2O[C@@]13CC(=O)C(OC)=C(OC)C31COc3c4c(cc2c31)OCO4 (stereo not given in full)	-5.3%
COc1cc2c(c(OC)c1O)-c1c(cc(OC)c(OC)c1O)C[C@@H](C)[C@@H](C)[C@H]2OC(=O)/C=C/c1ccccc1	10%
O=C1O[C@H]([C@@H](O)CO)C(O)=C1O	19.2%

assay: DPPH radical scavenging activity at 50 uM; type: functional; procedure, shortened: as §1

Compound	Activity
COc1cc2c(c(O)c1OC)-c1c(cc3c(c1OC)OCO3)[C@H](O)[C@H](C)[C@H](C)C2	-1.6%
C/C=C(\C)C(=O)O[C@H]1[C@@](C)(O)[C@@H](C)[C@H]2O[C@@]13CC(OC)=C(OC)C(=O)C31COc3c4c(cc2c31)OCO4 (stereo not given in full)	6.6%
COc1cc2c(c(O)c1OC)-c1c(cc3c(c1OC)OCO3)[C@H](OC(=O)c1ccccc1)[C@H](C)[C@H](C)[C@H]2OC(C)=O	-30.8%
C/C=C(\C)C(=O)O[C@@H]1C2=CC(OC)=C(OC)C(=O)C23COc2c4c(cc(c23)[C@@H](OC(=O)c2ccccc2)[C@H](C)[C@]1(C)O)OCO4 (stereo not given in full)	12.8%
VITAMIN E	12.9%
C/C=C(\C)C(=O)O[C@@H]1c2cc3c(c4c2C2(CO4)C(=O)C(OC)=C(OC)C=C2[C@@H](OC(=O)c2ccccc2)[C@@](C)(O)[C@H]1C)OCO3 (stereo not given in full)	33.9%
C/C=C(\C)C(=O)O[C@H]1c2cc3c(c(OC)c2-c2c(cc(OC)c(OC)c2O)[C@H](OC(=O)/C(C)=C/C)[C@@]2(CO2)[C@H]1C)OCO3	51.4%
C/C=C(\C)C(=O)O[C@H]1[C@@](C)(O)[C@@H](C)[C@H]2O[C@@]13CC(=O)C(OC)=C(OC)C31COc3c4c(cc2c31)OCO4 (stereo not given in full)	-3.7%
COc1cc2c(c(OC)c1O)-c1c(cc(OC)c(OC)c1O)C[C@@H](C)[C@@H](C)[C@H]2OC(=O)/C=C/c1ccccc1	34.4%
O=C1O[C@H]([C@@H](O)CO)C(O)=C1O	36.7%
